The values below come from ChEMBL document CHEMBL1142832, “Potent 4-aminopiperidine based antimalarial agents” (Bioorg Med Chem Lett, 2005).

Assay [1] concerns HFF. As to the kind of experiment: Cytotoxicity of compound was determined in human foreskin fibroblast assay. It counts as functional. In outline: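 Human foreskin fibroblasts were assayed in quadruplicate, and the average toxicity value is reported in nM.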
In assay [2] the test system is Plasmodium falciparum. As to the kind of experiment: Inhibition against multidrug-resistant Plasmodium falciparum infected erythrocytes. Format: functional, organism-based. In outline: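 Multidrug-resistant P. falciparum Dd2 was grown in human red blood cells and assayed at the late ring stage. Parasite growth was read as [3H]-hypoxanthine incorporation. Each compound was run in duplicate, and the mean IC50 (nM) is reported.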

In assay [3] the test system is Plasmodium falciparum. Nature of the assay: Inhibitory concentration against chloroquine-sensitive Plasmodium falciparum. Format: functional, organism-based.
The species named for assay [4] is Mus musculus. As to the kind of experiment: Percent remaining of compound was determined in mouse S9 liver microsomes at 1 hr. The settings on record: Liver S9 fraction. In general terms: Liver microsomes are vesicles of endoplasmic reticulum, rich in cytochrome P450 enzymes.
Assay [5] is filed under the species Homo sapiens. As to the kind of experiment: Percent remaining of compound was determined in human S9 liver microsomes at 1 hr. To be noted: Liver S9 fraction.

pIC50: −log10 of the molar value.

A word on the pIC50: it is −log10 of the IC50, conventionally taken in molar units. The low end stands for a large IC50, the high end for a small IC50. On to `CCN(CC)CCCNC1CCN(CC2CCCCC2)CC1`, for which, in assay [1], the Cytotoxicity stood at 6000 nM. This molecule also showed a pIC50 in assay [2] of 5.37.

Take `CCN(CC)CCCNC1CCN(CCc2ccc(Cl)cc2)CC1`: the Cytotoxicity in assay [1] is 2700 nM. In assay [2], this molecule had a pIC50 of 6.07.

In assay [1], `CCN(CC)CCCNC1CCN(CC(c2ccccc2)c2ccccc2)CC1` had a Cytotoxicity of 9900 nM. For the same molecule, the pIC50 in assay [2] was 6.05; in assay [3], 7.52.

In turn, `CCN(CC)CCCNC1CCN(CCC2CCCCC2)CC1` returned a Cytotoxicity in assay [1] of 2900 nM. Moreover, the pIC50 in assay [2] was 6.04.

Regarding `CCN(CCCNC1CCN(CC(c2ccccc2)c2ccccc2)CC1)CCC1CCCCC1`, in assay [1], the Cytotoxicity worked out at 2100 nM. For the same molecule, in assay [2], the pIC50 is 6.60.

For the molecule `CCN(CCCNC1CCN(CC(c2ccccc2)c2ccccc2)CC1)CC1CCCCC1`, in assay [1], the Cytotoxicity was determined as 2200 nM. The molecule further showed a pIC50 in assay [2] of 6.70.

On to `c1ccc(Oc2ccc(CNCCCNC3CCN(CC4CCCCC4)CC3)cc2)cc1`, for which the pIC50 in assay [3] is 7.52.

Turning to `c1ccc(C(CN2CCC(NCCCN3CCCC3)CC2)c2ccccc2)cc1`, in assay [1], the Cytotoxicity is 2500 nM. This molecule showed a pIC50 in assay [2] of 6.70.

In assay [1], `CCN(CCCNC1CCN(CC(c2ccccc2)c2ccccc2)CC1)CC(c1ccccc1)c1ccccc1` had a Cytotoxicity of 9900 nM. This molecule also showed a negative-log IC50 (pIC50) in assay [2] of 6.05.

Consider `CCN(CCCNC1CCN(CC(c2ccccc2)c2ccccc2)CC1)CCc1ccc(Cl)cc1`, for which, in assay [1], the Cytotoxicity stood at 2000 nM. In assay [2], this molecule had a pIC50 of 6.70.

As for `CCN(CCCNC1CCN(CC(c2ccccc2)c2ccccc2)CC1)CCc1ccc(-c2ccccc2)cc1`, in assay [1], the Cytotoxicity amounted to 7600 nM. The level, % of control in assay [4] was determined as 113%; in assay [5], 45%. The pIC50 in assay [2] was 7.12.

As for `CCNCCCNC1CCN(CC(c2ccccc2)c2ccccc2)CC1`, the Cytotoxicity in assay [1] came out at 2600 nM. In assay [2], the pIC50 was 5.60.

Molecule `c1ccc(C(CN2CCC(NCCCN3CCCCC3)CC2)c2ccccc2)cc1` showed a Cytotoxicity in assay [1] of 1200 nM. This molecule gave a negative-log IC50 (pIC50) in assay [2] of 6.70.

With `CCN(CC)CCCNC1CCN(CCc2ccc(-c3ccccc3)cc2)CC1`, in assay [1], the Cytotoxicity is 1200 nM. For the same molecule, the pIC50 in assay [2] is 6.40.

On to `CN(C)CCCNC1CCN(CC(c2ccccc2)c2ccccc2)CC1`, for which the Cytotoxicity in assay [1] is recorded as 1300 nM. In assay [2], this molecule gave a pIC50 of 6.52.
